# UHRF1 binding: UHRF1 methylated DNA binding inhibitors, primary screen, counter-screen for MBD2 inhibitor project, biochemical, TR-FRET, human UHRF1, single concentration; UHRF1 binding to methylated oligo; inhibition, % at 4.4 µM; 370,000 tested, 0.75% active; AID 687016, 2013;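 further: UHRF1 SRA domain binding a hemimethylated CpG hairpin DNA probe; 0% = median of test compound wells and 100% = reference inhibitor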
# TDP2 inh: human TDP2 enzyme inhibitors, primary screen, biochemical, epi absorbance, recombinant enzyme | T5PNP hydrolysis, p-nitrophenol absorbance 415 nm | 370,000 tested, 0.34% active | inhibition, % at 12.8 µM | Tyrosyl-DNA phosphodiesterase 2 (Homo sapiens), O95551;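 active means inhibition above the mean of all tested compounds plus 3 SD, set per campaign, cut at about 25% in these data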;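 further: 0% = DMSO with enzyme and 100% = buffer with substrate but no TDP2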
# Target sequence (O95551 whole entry, looked up): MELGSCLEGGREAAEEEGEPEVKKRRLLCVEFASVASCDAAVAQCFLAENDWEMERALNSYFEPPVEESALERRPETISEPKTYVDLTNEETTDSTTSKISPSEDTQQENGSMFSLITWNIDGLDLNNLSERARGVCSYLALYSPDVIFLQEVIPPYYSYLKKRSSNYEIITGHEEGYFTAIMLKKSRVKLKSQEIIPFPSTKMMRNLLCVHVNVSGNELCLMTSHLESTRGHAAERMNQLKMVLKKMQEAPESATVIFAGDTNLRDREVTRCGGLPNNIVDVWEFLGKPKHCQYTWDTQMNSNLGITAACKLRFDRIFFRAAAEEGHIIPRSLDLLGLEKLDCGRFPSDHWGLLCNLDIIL
#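 Read-out basis: percent inhibition. System: recombinant human TDP2. Buffer or medium: Mg2+-containing Tris-HCl buffer, pH 7.5. Repeats: single replicate. Timing: reaction 2 h, 37 °C. Benchmarks: high control without enzyme, low control DMSO plus TDP2. Probe or stimulus: 5 mM T5PNP. Doses: 12.8 µM only. Measured by: epi absorbance of p-nitrophenol freed from T5PNP by hydrolysis.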
# MBD2 inh: inhibitors of MBD2 binding to methylated DNA, primary screen, biochemical, TR-FRET, DNA-binding domain, human. Methyl-CpG-binding domain protein 2 (Homo sapiens), Q9UBB5. 370,000 tested, 0.31% active. MBD2 binding to methylated oligonucleotide. inhibition, % at 4.4 µM; in the data active means inhibition above about 13%
# LEDGF integ inh: blockers of LEDGF/p75-dependent integrase strand transfer – biochemical, TR-FRET, high throughput, primary screen | HIV-1 integrase (with human LEDGF/p75) | TR-FRET IN-LEDGF/p75 DNA integration, Eu/Cy5 | inhibition, % at 3.7 µM | 370,000 tested, 0.64% active | AID 743269, 2014;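 active means inhibition above the screen-wide mean plus 3 SD, cut at about 13% in these data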;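 further: signal is the Cy5 over europium emission ratio at 671 and 618 nm; 0% = plate median of compound wells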
# HCV core dimer: inhibitors of HCV core protein dimerization, primary screen, biochemical, TR-FRET, high-throughput; inhibition, % at 5 µM; 300,000 tested, 0.33% active; TR-FRET GST/Flag-core106 dimerization, 1536-well;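 active means inhibition above the mean of all tested compounds plus 3 SD, set per screening campaign, cut at about 45% in these data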
#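 assay system = GST-tagged and Flag-tagged HCV core protein residues 1-106 | controls = unlabelled core106 and no-GST-core106 wells | incubation = compound-protein-antibody incubation 4 h at 22.5 °C | probe or stimulus = Eu donor and XL665 acceptor anti-tag antibodies | read-out = % inhibition based on acceptor/donor emission ratio | signal = TR-FRET 671 and 617 nm emission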
# UHRF1 ctr MBD2: UHRF1 methylated DNA binding inhibitors, counter-screen for MBD2 inhibitor project, biochemical, TR-FRET, human UHRF1. shares compounds with MBD2 inh. UHRF1 binding to methylated oligonucleotide. inhibition, % at 4.4 µM. 1,000 tested, 25% active. AID 720530, 2013;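 further: UHRF1 SRA domain binding a labeled hemimethylated CpG hairpin DNA; 0% = vehicle only and 100% = reference inhibitor with vehicle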
# MBD2 confirm: inhibitors of MBD2 binding to methylated DNA, confirmation, biochemical, TR-FRET, DNA-binding domain, human. AID 720531, 2013. shares compounds with MBD2 inh. 1,000 tested, 26% active. TR-FRET MBD2-DBD binding to methylated oligonucleotide. inhibition, % at 4.4 µM; in the data active means inhibition above about 14%
# An asterisk follows results filed as active; nt = no result shown. An excerpt weighted towards active compounds, which were near 1.8% of everything screened. Unless noted, no stated cut-off is given here; in the data, active means inhibition above about 21%; inactive means the rest.
SMILES,UHRF1 binding,TDP2 inh,MBD2 inh,LEDGF integ inh,HCV core dimer,UHRF1 ctr MBD2,MBD2 confirm
CC(=O)Nc1ccc(S(=O)(=O)CC(=O)CS(=O)(=O)c2ccc(NC(C)=O)cc2)cc1,0.7,8.3,14.3*,-1.9,nt,5.5,-0.6
O=C(CCc1ccccc1-c1ccccc1CCNC(=O)c1ccccc1)NCc1ccccc1,-0.5,-3.3,-4.9,3.5,nt,nt,nt
CCOC(=O)c1ccc(N2CCN(c3ccccc3F)CC2)c(NC(=O)Nc2cccc(OC)c2)c1,5.1,0.8,9.2,1.3,12.7,nt,nt
FC(F)(F)c1ccccc1Cc1c(-c2ccco2)nc2c3ccccc3ccn12,20.5,-6.0,13.4*,1.0,nt,13.7,7.8
CC(C)(C)C(=O)c1c(N)[nH]c(C(=O)c2ccccc2)c1-c1ccc([N+](=O)[O-])cc1,-0.6,5.4,-5.7,-0.5,nt,nt,nt
CCN(CC(=O)NC(C)(C)C)Cc1nc2c(Br)cc(Br)cc2c(=O)[nH]1,-2.0,-8.1,41.1*,9.2,1.2,4.6,1.5
CCN(CC)CC(=O)Nc1cccc2c1C(=O)c1ccccc1C2=O,-6.6,14.2,1.9,-2.4,8.4,nt,nt
COc1ccc(-n2c(SCC(=O)NCCCSC)nnc2-c2ccncc2)cc1,2.9,-2.0,-0.8,2.4,nt,nt,nt
Cn1cnc([N+](=O)[O-])c1S(=O)(=O)Oc1ccccc1,6.7,-0.3,14.4*,-2.1,nt,3.1,2.4
O=C(NCc1ccccn1)Nc1ccc(Cl)c(Cl)c1,-1.5,0.1,4.4,-0.3,3.2,nt,nt
O=C(Nc1ccc(F)c(C(F)(F)F)c1)Nc1nnc(-c2ccncc2)s1,5.7,-6.5,14.7*,-6.0,nt,5.7,9.8
COC(=O)C1CN(Cc2ccc(F)cc2)CCS(=O)(=O)N1Cc1cn(Cc2ccc(Cl)cc2)nn1 (configuration not stated),8.3,6.1,6.2,-0.5,nt,nt,nt
C=C(C)C(=O)Nc1cccc(C2=NOC3(C2)C[C@@H](C(N)=O)N(C(=O)/C=C/CC)C3)c1 (some centres not stated),66.6*,-2.6,38.8*,8.9,-67.3,69.0*,43.0*
CC1(C(=O)NS(=O)(=O)c2ccc(Br)cc2)CCN1C(=O)CC1CCCCC1 (configuration not stated),4.2,6.4,17.9*,0.0,nt,4.1,1.9
O=S1(=O)CC(N2CCCC2)CN1 (configuration not stated),15.0,8.1,14.6*,3.1,nt,10.1,3.4
CCc1ccc2nc3c(c(C(=O)O)c2c1)CCC3,-0.1,4.7,3.7,1.0,-2.4,nt,nt
Cc1ccc(C(=O)c2ccccc2C(=O)O)s1,25.9*,3.9,15.8*,-2.9,-2.9,41.2*,13.7*
COc1ncccc1-c1cc2nc(NCCCN(C)C)n(C)c(=O)c2s1,17.5,13.1,14.0*,0.4,nt,29.7*,17.3*
N#CCCn1cc(C(=O)N2CCCCC2)c(-c2ccc([N+](=O)[O-])cc2)n1,1.1,-2.2,0.2,1.0,0.4,nt,nt
NC(=Nc1cccc(F)c1)NC(=O)OCc1ccccc1,0.4,-1.0,-0.8,3.1,nt,nt,nt
COc1ccc(S(=O)(=O)N(C)C[C@@H]2Oc3cc(C#CC4CCCCC4)ccc3S(=O)(=O)N([C@@H](C)CO)C[C@@H]2C)cc1,26.7*,-8.3,17.4*,-6.3,nt,12.0,7.7
Cc1ccc(NC(=O)C2CCN(c3nnc(-n4cccc4)s3)CC2)cc1C,-0.4,-6.6,-1.0,7.6,nt,nt,nt
